OX1R antag-1: blocks the human orexin 1 receptor; AID 434989; O43613; inhibition, % at 5 µM; CHO/OX1R cells, Fluo-8 calcium fluorescence, orexin A; actives 0.43% (n = 330,000);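 active means inhibition above its plate's threshold, mean inhibition of all tested compounds on the plate plus 3 SD, cut at about 37% in these data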;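 further: 0% = orexin A challenge wells and 100% = SB-334867-A antagonist wells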
Target sequence (O43613 whole entry, looked up): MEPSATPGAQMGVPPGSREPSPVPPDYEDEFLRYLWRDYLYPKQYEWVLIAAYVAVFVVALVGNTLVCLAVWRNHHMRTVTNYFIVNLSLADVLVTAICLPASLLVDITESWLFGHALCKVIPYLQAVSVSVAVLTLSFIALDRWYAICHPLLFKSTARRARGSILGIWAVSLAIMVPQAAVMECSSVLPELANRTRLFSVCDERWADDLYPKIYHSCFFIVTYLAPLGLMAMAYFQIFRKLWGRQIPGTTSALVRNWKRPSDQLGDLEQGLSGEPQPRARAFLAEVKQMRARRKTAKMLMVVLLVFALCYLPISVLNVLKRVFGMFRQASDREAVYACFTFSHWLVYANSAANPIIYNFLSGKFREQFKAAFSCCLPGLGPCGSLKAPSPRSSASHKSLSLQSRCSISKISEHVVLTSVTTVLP
TRPML3 ag: human mucolipin-3 channel agonism; Q8TDD5; HEK293 TRPML3-YFP, Fluo-8 calcium fluorescence; 100% = the carbachol control signal; activation, % at 3 µM; actives 0.29% (n = 220,000);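 active means activation above its plate's cutoff, the mean activation of the plate's test wells plus 3 SD, cut at about 12% in these data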;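 further: 0% = DMSO only wells and 100% = carbachol wells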
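Material: TRPML3-YFP stable HEK293 cells | Dosing: One concentration, 3 µM nominal, 0.3% DMSO | Timing: 125 s total fluorescence read per well | Technique: Fluo-8 calcium dye fluorescence, ex 470-495, em 515-575 nm | Measure: Percent activation from peak-to-basal fluorescence ratio, scaled between DMSO and carbachol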
GPR7 antag: antagonists of human GPR7 (neuropeptides B/W receptor 1). AID 1861. actives 1.1% (n = 290,000). GPR7-expressing cells, fluorescence antagonist assay. inhibition, % at 4.4 µM. P48145; in the data active means inhibition above about 16%, passing the limit was not always enough;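 further: cells stimulated with the agonist NPW; 0% = agonist with vehicle and 100% = vehicle without agonist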
CHO parental Ca: signal in parental CHO cells, OX1R antagonist counter-screen | parental CHO-K1, ATP-induced calcium, Fluo-8 fluorescence | actives 0.63% (n = 330,000) | inhibition, % at 5.6 µM;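 active means inhibition above that plate's mean sample inhibition plus 3 SD, cut at about 26% in these data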;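 further: 0% = ATP-challenged DMSO wells and 100% = DMSO wells without ATP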
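Test system: untransfected parental CHO cell line. Compound: one dose, 5.6 µM nominal. Detection: intracellular calcium via Fluo-8 no-wash fluorescent dye. Measure: % inhibition. Benchmarks: ATP-challenged DMSO wells low, unchallenged DMSO wells high.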
TRPN1 ag: agonists of zebrafish TRPN1 channel; HEK293 zebrafish TRPN1-YFP, Fluo-8 calcium fluorescence; 100% = response to 87 µM carbachol; activation, % at 3 µM; actives 0.18% (n = 220,000); AID 1424;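 active means activation above its plate's cutoff, the mean activation of test wells on that plate plus 3 SD, cut at about 19% in these data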;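 further: 0% = DMSO alone and 100% = 87 µM carbachol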
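Assay system: Zebrafish TRPN1-YFP in HEK293 cells | Incubation: Dye loading 1 h at 37 °C, then 30 min room temperature | Measured by: Kinetic Fluo-8 fluorescence, ex 470-495, em 515-575 nm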
OX1R antag-2: blocks the human orexin 1 receptor; OX1R-expressing cells, FRET antagonist read-out; actives 1.8% (n = 330,000); inhibition, % at 6.6 µM; in the data active means inhibition mostly above about 38%, no sharp cut-off; inactive means mostly below about 40%;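 further: 0% = agonist challenge alone and 100% = reference antagonist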
Numbers without * were called inactive. The list is not random: actives were taken first. Their share in the collection is about 3.2%.

COc1ccc(OC)c(N=c2oc3cc(O)ccc3cc2C(N)=O)c1 was read as OX1R antag-1 -8, TRPML3 ag 0, GPR7 antag 0, CHO parental Ca -4, TRPN1 ag 1 and OX1R antag-2 35.
`Cc1nc2ccccc2c2oc(C(=O)Nc3ccc(C(C)C)cc3)cc12` gave OX1R antag-1 -16, TRPML3 ag 0, GPR7 antag -25, CHO parental Ca -42, TRPN1 ag 0 and OX1R antag-2 66*.
`CCCN(CC(=O)Nc1c(C)cccc1CC)C(=O)SCC` gave OX1R antag-1 1, TRPML3 ag 1, GPR7 antag 17, CHO parental Ca -16, TRPN1 ag -1 and OX1R antag-2 12.
`CCc1nnc(N/N=C/c2c(Cl)cccc2Cl)n1N` gave OX1R antag-1 -14, TRPML3 ag 1, GPR7 antag -3, CHO parental Ca -4, TRPN1 ag 0 and OX1R antag-2 45*.
Screening CCC(=O)Nc1ccc2c(c1)Cc1cc(NC(=O)CC)ccc1-2 returned GPR7 antag -16.
CCCNC(=O)c1cc(-c2ccc3c(c2)OCO3)on1 was read as OX1R antag-1 -18, GPR7 antag 14, CHO parental Ca -6 and OX1R antag-2 13.
`Cc1cccc(OCc2nc(C#N)c(N3CCCC3)o2)c1` gave OX1R antag-1 -3, TRPML3 ag 0, GPR7 antag -1, CHO parental Ca -15, TRPN1 ag -2 and OX1R antag-2 11.
Nn1c(SCC(=O)Nc2ccccc2Br)nnc1-c1ccco1 was read as OX1R antag-1 -6, GPR7 antag -8, CHO parental Ca -6 and OX1R antag-2 7.
`Cc1cc(-c2cccc([N+](=O)[O-])c2)nc2ccccc12` gave OX1R antag-1 -8, TRPML3 ag 0, GPR7 antag 10, CHO parental Ca -6, TRPN1 ag -2 and OX1R antag-2 69*.
CC(C)C(=O)Nc1cccc(-c2csc(-c3ccccc3)n2)c1 was read as OX1R antag-1 13, TRPML3 ag 0, GPR7 antag -10, CHO parental Ca -24, TRPN1 ag -1 and OX1R antag-2 50.
Screening CCOC(=O)c1c(NC(=O)Cc2ccccc2)sc2c1CC(C)(C)NC2(C)C returned OX1R antag-1 -10, GPR7 antag 3, CHO parental Ca -2 and OX1R antag-2 8.
Screening COc1ccc2[nH]c(=O)cc(C(=O)O)c2c1 returned OX1R antag-1 -15, TRPML3 ag 1, GPR7 antag 13, CHO parental Ca -13, TRPN1 ag 0 and OX1R antag-2 -4.
O=C1C(Cl)=C(NS(=O)(=O)c2ccc([N+](=O)[O-])cc2)C(=O)c2ccccc21 was read as OX1R antag-1 0, TRPML3 ag 0, GPR7 antag 3, CHO parental Ca 12, TRPN1 ag 0 and OX1R antag-2 45*.
For CSC1=NC(=O)/C(=C/c2ccc(SC)cc2)S1 the results were OX1R antag-1 -18, TRPML3 ag 1, GPR7 antag -11, CHO parental Ca -11, TRPN1 ag 0 and OX1R antag-2 39*.
Screening O=C(CNC(=O)c1ccco1)N=Nc1c(O)[nH]c2ccc([N+](=O)[O-])cc12 returned OX1R antag-1 -3, GPR7 antag -10, CHO parental Ca 2 and OX1R antag-2 63*.
For Cc1cc(N2CCCC2)ccc1NC(=O)CN1C(=O)NC2(CCCCC2)C1=O the results were OX1R antag-1 -20, CHO parental Ca -31 and OX1R antag-2 6.
`CCCc1cc(C(=O)Nc2cccc(C(C)=O)c2)no1` gave OX1R antag-1 -17, TRPML3 ag 1, GPR7 antag -8, CHO parental Ca -5, TRPN1 ag 0 and OX1R antag-2 23.
`Nc1ncnc(Nc2ccccn2)c1[N+](=O)[O-]` gave OX1R antag-1 -9, TRPML3 ag 1, GPR7 antag -9, CHO parental Ca 6, TRPN1 ag -1 and OX1R antag-2 64*.
Screening N#Cc1cccc(C(=O)Nc2cccc(S(=O)(=O)N3CCCC3)c2)c1 returned OX1R antag-1 -21, GPR7 antag -15, CHO parental Ca -10 and OX1R antag-2 7.
Nc1c(C(=O)c2cccs2)oc2ccccc12 was read as OX1R antag-1 6, TRPML3 ag 1, GPR7 antag -11, CHO parental Ca -8, TRPN1 ag -1 and OX1R antag-2 68*.
`O=C(NCCCn1ccnc1)c1ccc(OCC(F)(F)F)cc1` gave OX1R antag-1 -7, GPR7 antag -13, CHO parental Ca -1 and OX1R antag-2 0.
`CCc1ccc(C(=O)N/N=C/c2ccncc2)s1` gave GPR7 antag -10.
`COC(=O)c1ccc(COC(=O)c2[nH]c(C)c(C(C)=O)c2C)o1` gave OX1R antag-1 11, TRPML3 ag 3, GPR7 antag 7, CHO parental Ca 38*, TRPN1 ag 7 and OX1R antag-2 45.
Screening CC(=O)N1CCN(c2ccc(Oc3ccc([N+](=O)[O-])c(C(F)(F)F)c3)cc2)CC1 returned OX1R antag-1 9, GPR7 antag 29, CHO parental Ca 44* and OX1R antag-2 51.
Screening CC(=O)Nc1ccc(N=c2cc([N+](=O)[O-])cc(Cl)n2O)cc1 returned OX1R antag-1 -5, GPR7 antag 5, CHO parental Ca -2 and OX1R antag-2 66*.
C/C=C(/C)C(=O)OC1CC(C)(C)C[C@H]2C3=CC[C@@H]4[C@@]5(C)CCC(O[C@@H]6O[C@@H](C(=O)O)[C@@H](O)C(O[C@@H]7OC[C@H](O)[C@@H](O)[C@@H]7O[C@@H]7OC(CO)C(O)[C@@H](O)[C@@H]7O)C6O[C@@H]6OC(CO)C(O)C(O)C6O)[C@@](C)(CO)[C@@H]5CC[C@]4(C)[C@]3(C)CC(O)[C@@]12CO (stereo partly specified) was read as OX1R antag-1 104*, CHO parental Ca 101* and OX1R antag-2 24.
Screening COc1ccc(Cl)cc1NC(=O)C[n+]1cccc(C)c1 returned OX1R antag-1 -10, GPR7 antag 4, CHO parental Ca -12 and OX1R antag-2 2.
`C=CS(=O)(=O)c1ccc(Oc2ccc(S(=O)(=O)C=C)cc2)cc1` gave OX1R antag-1 5, TRPML3 ag 2, GPR7 antag 35*, CHO parental Ca 3, TRPN1 ag 6 and OX1R antag-2 21.

From PubChem
